Results published in ChEMBL document CHEMBL4024804 (J Med Chem, 2018).
pIC50: −log10 of the molar value.

Columns and labels:
M14 = assay: Cytotoxicity against human M14 cells after 72 hrs by MTS assay; type: functional, cell-based; conditions: M14, 72 h
In short: (§1)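 Melanoma cells grown in DMEM with 10% FBS and seeded at 1800–3500 cells per well, then incubated overnight. Cells treated for 72 h with 10 concentrations from 0.03 nM to 1 μM, with DMSO vehicle, in four replicates. MTS added for at least 1 h at 37 °C and absorbance read at 490 nm. IC50 obtained by nonlinear regression.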

A-375 = assay: Cytotoxicity against human A375 cells after 72 hrs by MTS assay; type: functional, cell-based; conditions: A-375, 72 h; in short: as §1
RPMI-7951 = assay: Cytotoxicity against human RPMI7951 cells after 72 hrs by MTS assay; type: functional, cell-based; conditions: RPMI-7951, 72 h; in short: as §1
Liver = assay: Half life in human liver microsomes by UPLC-MS analysis; type: ADME, microsome
In short: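 Compound at 10 mM in DMSO diluted into human liver microsomes (0.6381 mg/mL protein) in 0.1 M potassium phosphate pH 7.4 with EDTA. NADPH regenerating system added, incubated at 37 °C for 0–4 h in triplicate. Quenched with cold acetonitrile containing warfarin as internal standard, analysed by UPLC–MS SIR. ke from log-linear regression; t1/2 = ln 2/ke.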

Structure (SMILES): COc1ccc2c(n1)CCCN2c1nc(Cl)nc2ncccc12
- pIC50 (M14): < 6.00
- pIC50 (A-375): < 6.00
- pIC50 (RPMI-7951): < 6.00

Structure (SMILES): CN(c1ccc2c(c1)OCO2)c1nc(Cl)nc2ncccc12
- pIC50 (M14): 6.78
- pIC50 (A-375): 6.79
- pIC50 (RPMI-7951): 6.75

Structure (SMILES): COc1ccc2c(c1)CCCN2c1nc(C)nc2[nH]ncc12
- pIC50 (M14): < 6.00
- pIC50 (A-375): < 6.00
- pIC50 (RPMI-7951): < 6.00

Structure (SMILES): COc1ccc2c(c1)CCCN2c1nc(Cl)nc2ncn(C)c12
- pIC50 (M14): 7.39
- pIC50 (A-375): 7.40
- pIC50 (RPMI-7951): 7.23

Structure (SMILES): COc1cc(N(C)c2nc(Cl)nc3ncccc23)cc(OC)c1OC
- pIC50 (M14): < 6.00
- pIC50 (A-375): < 6.00
- pIC50 (RPMI-7951): < 6.00

Structure (SMILES): COc1ccc2c(c1)CCCN2c1nc(Cl)nc2c1cnn2C
- pIC50 (M14): < 6.00
- pIC50 (A-375): < 6.00
- pIC50 (RPMI-7951): < 6.00

Structure (SMILES): COc1ccc2c(c1)CCCN2c1nc(Cl)nc2cccnc12
- pIC50 (M14): 8.38
- pIC50 (A-375): 8.40
- pIC50 (RPMI-7951): 8.36

Structure (SMILES): COc1ccc2c(c1)CCCN2c1nc(Cl)nc2c(C)csc12
- pIC50 (M14): 7.28
- pIC50 (A-375): 7.31
- pIC50 (RPMI-7951): 7.04

Structure (SMILES): COc1ccc2c(c1)CCCN2c1nc(C)nc2onc(C)c12
- t1/2 (Liver): 51.6 min
- pIC50 (M14): 7.73
- pIC50 (A-375): 7.79
- pIC50 (RPMI-7951): 7.75
